Measured values as given in ChEMBL document CHEMBL1139871, “Selective urokinase-type plasminogen activator inhibitors. 4. 1-(7-sulfonamidoisoquinolinyl)guanidines” (J Med Chem, 2007).
In brackets after ≈: the same amount, converted by molar mass.

Experiments:
[1] = molecular target: T1, Urokinase-type plasminogen activator (Homo sapiens, UniProt P00749); assay: Inhibition of uPA in pig granulation tissue homogenate
[2] = species: Homo sapiens; assay: Protein binding in human plasma; conditions: read-out: PPB (converted)
[3] = molecular target: Prothrombin (Bos taurus) (UniProt P00735); assay: Inhibition of bovine thrombin at 10 uM
How it was run: (§1)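 Chromogenic enzyme assays against coagulation proteases: bovine thrombin, human factors VIIa and IXa.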

[4] = molecular target: Coagulation factor IX (Homo sapiens, UniProt P00740); assay: Inhibition of factor 9a
How it was run: as §1

[5] = molecular target: T2, Coagulation factor VII (Homo sapiens) (UniProt P08709); assay: Inhibition of factor 7a at 10 uM
T2 sequence (whole entry): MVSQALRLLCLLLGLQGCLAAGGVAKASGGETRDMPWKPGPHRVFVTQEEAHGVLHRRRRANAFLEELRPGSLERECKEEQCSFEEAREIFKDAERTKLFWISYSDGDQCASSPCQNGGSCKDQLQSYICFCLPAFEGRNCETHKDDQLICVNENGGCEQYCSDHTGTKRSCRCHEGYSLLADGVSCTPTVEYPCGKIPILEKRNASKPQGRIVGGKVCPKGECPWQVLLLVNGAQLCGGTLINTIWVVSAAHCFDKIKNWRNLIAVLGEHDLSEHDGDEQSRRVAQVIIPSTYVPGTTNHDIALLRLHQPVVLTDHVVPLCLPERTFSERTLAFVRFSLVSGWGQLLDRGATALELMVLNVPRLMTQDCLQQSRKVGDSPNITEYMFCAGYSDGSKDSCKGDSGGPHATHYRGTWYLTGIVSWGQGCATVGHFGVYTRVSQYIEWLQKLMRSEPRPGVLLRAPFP
How it was run: as §1

[6] = Lipophilicity, log D at pH7.4; assay type: physicochemical; conditions: buffer, pH 7.4
[7] = molecular target: T1, Urokinase-type plasminogen activator; assay: Inhibition of human uPA in human wound fluid
[8] = molecular target: Coagulation factor X (Homo sapiens) (UniProt P00742); assay: Inhibition of factor 10a at 10 uM
How it was run: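 Human coagulation enzyme tested in a chromogenic enzyme assay. Percent inhibition was read at a single inhibitor concentration.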

[9] = Dissociation constant, pKa of the compound; assay type: physicochemical
[10] = species: Homo sapiens; assay: Solubility in human plasma
[11] = Solubility in phosphate buffered saline at pH 6.5; assay type: physicochemical
How it was run: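 Solubility measured in phosphate-buffered saline, pH 6.5.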

[12] = molecular target: T3, Plasminogen (Homo sapiens, UniProt P00747); assay: Inhibition of human plasmin
How it was run: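 Human plasmin 0.7 µg/mL with 0.2 mM Chromozym-PL and varied inhibitor in Tris pH 8.1/NaCl buffer. Preincubated 15 min at 37 °C, then 30 min at 37 °C with substrate. A405 background-subtracted, % inhibition plotted for IC50.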

[13] = molecular target: T1, Urokinase-type plasminogen activator
[14] = molecular target: T4, Tissue-type plasminogen activator (Homo sapiens, UniProt P00750); assay: Inhibition of human tPA
How it was run: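 Human one-chain tPA 0.4 µg/mL (final) with 0.1 mg/mL tPA stimulator, preincubated 15 min at 37 °C with inhibitor in 75 mM Tris pH 8.1, 50 mM NaCl. Then 0.4 mM S-2288 (H-D-Ile-Pro-Arg-pNA) added, 60 min at 37 °C. A405 read after preincubation and after substrate incubation, background subtracted. IC50 from % inhibition vs concentration. Ki = IC50/(1+[S]/Km), Km 250 µM.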
Target sequence in this assay (P00750 whole entry): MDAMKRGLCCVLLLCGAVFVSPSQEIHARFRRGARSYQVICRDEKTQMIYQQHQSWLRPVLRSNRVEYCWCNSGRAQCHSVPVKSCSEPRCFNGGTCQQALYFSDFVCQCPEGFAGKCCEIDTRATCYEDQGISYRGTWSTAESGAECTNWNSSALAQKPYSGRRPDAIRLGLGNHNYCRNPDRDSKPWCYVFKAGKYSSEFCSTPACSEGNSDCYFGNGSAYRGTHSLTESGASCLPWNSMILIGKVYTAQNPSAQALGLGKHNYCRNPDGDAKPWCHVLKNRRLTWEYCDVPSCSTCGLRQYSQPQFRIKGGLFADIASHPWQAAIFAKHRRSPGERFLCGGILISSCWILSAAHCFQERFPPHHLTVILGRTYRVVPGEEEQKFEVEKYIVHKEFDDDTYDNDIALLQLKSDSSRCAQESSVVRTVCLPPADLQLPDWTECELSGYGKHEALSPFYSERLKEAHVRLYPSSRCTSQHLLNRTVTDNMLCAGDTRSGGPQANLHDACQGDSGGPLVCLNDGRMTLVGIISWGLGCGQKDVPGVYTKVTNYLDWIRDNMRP

[15] = molecular target: T4, Tissue-type plasminogen activator; assay: Inhibition of human tPA at 100 uM
How it was run: (§2)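 Human one-chain tPA (0.4 µg/mL final) with 0.1 mg/mL tPA stimulator, preincubated with inhibitor for 15 min at 37 °C in 75 mM Tris pH 8.1, 50 mM NaCl. Then incubated with 0.4 mM S-2288 substrate for 60 min at 37 °C. Absorbance read at 405 nm, background subtracted, and percent inhibition calculated.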
Target sequence in this assay (P00750 36-562 limits assumed): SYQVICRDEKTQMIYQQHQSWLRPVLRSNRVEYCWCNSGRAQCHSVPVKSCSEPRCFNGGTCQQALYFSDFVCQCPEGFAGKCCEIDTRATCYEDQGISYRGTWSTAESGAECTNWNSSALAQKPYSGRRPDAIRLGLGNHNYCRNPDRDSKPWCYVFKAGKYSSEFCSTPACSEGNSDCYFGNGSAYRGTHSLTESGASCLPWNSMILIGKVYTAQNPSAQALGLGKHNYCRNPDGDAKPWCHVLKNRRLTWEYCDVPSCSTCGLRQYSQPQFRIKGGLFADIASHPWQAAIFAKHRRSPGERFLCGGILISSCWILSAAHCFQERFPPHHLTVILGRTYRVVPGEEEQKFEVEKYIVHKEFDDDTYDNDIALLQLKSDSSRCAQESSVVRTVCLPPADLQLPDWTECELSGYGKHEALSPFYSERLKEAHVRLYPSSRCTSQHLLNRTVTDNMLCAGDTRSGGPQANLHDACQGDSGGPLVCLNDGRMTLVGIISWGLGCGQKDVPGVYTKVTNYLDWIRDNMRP

[16] = molecular target: T3, Plasminogen; assay: Inhibition of human plasmin at 100 uM
How it was run: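 Human plasmin (0.7 µg/mL) preincubated with inhibitor for 15 min at 37 °C in 75 mM Tris pH 8.1, 50 mM NaCl. Then incubated with 0.2 mM Chromozym-PL for 30 min at 37 °C. Absorbance read at 405 nm, background at time zero subtracted, and percent inhibition calculated.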

[17] = molecular target: T4, Tissue-type plasminogen activator; assay: Inhibition of human tPA at 30 uM
How it was run: as §2
Target sequence in this assay (P00750 36-562 limits assumed): as above

T3 sequence (P00747 97-580 limits assumed): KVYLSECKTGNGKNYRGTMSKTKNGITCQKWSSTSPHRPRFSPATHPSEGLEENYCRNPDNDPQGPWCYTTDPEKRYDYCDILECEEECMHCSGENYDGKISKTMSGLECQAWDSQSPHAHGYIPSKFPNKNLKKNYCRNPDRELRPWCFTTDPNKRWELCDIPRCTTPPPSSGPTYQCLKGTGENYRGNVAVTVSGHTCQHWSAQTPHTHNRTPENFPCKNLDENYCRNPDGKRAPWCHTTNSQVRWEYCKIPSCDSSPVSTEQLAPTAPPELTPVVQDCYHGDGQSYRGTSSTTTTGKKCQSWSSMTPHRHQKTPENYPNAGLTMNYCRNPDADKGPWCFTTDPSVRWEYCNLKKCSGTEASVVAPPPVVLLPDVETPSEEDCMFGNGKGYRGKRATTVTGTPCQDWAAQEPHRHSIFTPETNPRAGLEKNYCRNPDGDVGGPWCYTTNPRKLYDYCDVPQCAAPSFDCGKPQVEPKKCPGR
T3 sequence (P00747 581-810 limits assumed): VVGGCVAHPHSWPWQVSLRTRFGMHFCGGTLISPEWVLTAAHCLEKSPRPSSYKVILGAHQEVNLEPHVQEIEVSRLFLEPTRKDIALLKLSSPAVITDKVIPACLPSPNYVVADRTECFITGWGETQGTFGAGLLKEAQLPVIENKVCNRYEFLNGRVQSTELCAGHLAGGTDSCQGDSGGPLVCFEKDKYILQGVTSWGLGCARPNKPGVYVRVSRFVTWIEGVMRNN
Sequence of Coagulation factor X (Homo sapiens) (P00742 41-179 limits assumed): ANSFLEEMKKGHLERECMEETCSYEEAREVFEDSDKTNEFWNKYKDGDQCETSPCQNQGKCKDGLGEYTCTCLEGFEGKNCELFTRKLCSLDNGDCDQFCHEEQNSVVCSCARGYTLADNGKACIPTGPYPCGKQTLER
Sequence of Coagulation factor X (Homo sapiens) (P00742 235-488 limits assumed): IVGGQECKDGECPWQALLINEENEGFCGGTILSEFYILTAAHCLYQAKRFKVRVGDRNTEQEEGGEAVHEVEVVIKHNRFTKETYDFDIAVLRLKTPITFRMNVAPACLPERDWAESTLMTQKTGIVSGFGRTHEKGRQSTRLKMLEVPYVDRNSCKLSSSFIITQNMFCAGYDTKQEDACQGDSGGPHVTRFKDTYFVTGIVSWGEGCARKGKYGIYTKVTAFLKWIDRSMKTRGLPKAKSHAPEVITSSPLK
Sequence of Coagulation factor IX (P00740 47-191 limits assumed): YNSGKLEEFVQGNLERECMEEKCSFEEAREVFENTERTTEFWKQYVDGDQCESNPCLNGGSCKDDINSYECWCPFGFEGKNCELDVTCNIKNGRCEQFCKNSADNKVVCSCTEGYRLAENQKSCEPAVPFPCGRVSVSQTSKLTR
Sequence of Coagulation factor IX (P00740 227-461 limits assumed): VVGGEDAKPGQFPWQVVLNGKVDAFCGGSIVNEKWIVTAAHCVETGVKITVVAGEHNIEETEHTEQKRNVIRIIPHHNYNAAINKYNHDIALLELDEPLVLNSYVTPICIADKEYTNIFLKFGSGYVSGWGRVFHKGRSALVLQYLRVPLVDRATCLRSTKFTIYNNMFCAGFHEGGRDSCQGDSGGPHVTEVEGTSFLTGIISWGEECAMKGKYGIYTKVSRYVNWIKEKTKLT

NC(N)=Nc1nccc2c(Cl)cc(-c3cccc(C(=O)O)c3)cc12
IC50 [1]: 8.35 µM | fraction unbound [2]: 0.002 | inhibition [3]: 2% | Ki [4]: 1.24 µM | inhibition [5]: 3% | logD [6]: 2.3 | IC50 [7]: 6.91 µM | inhibition [8]: 0% | pKa [9]: 2.35 | solubility [10]: 60 µM (≈ 20.4 µg/mL) | solubility [11]: < 1 µg/mL

NC(N)=Nc1ncc(Cl)c2ccc(S(=O)(=O)NC3(C(=O)O)CCCCC3)cc12
Ki [12]: 39 µM | Ki [13]: 0.008 µM | Ki [14]: > 100 µM

CC(C)[C@@H](NS(=O)(=O)c1ccc2c(Cl)cnc(N=C(N)N)c2c1)C(=O)O
Ki [12]: 16 µM | Ki [13]: 0.019 µM | Ki [14]: 38 µM

CN1CCN(C(=O)C2(NS(=O)(=O)c3ccc4c(Cl)cnc(N=C(N)N)c4c3)CCCC2)CC1
Ki [12]: 65 µM | Ki [13]: 0.0014 µM | Ki [14]: 34.7 µM

NC(N)=Nc1ncc(Cl)c2ccc(S(=O)(=O)N3CCCC[C@@H]3C(=O)O)cc12
Ki [12]: > 100 µM | Ki [14]: > 100 µM

CN(CC(=O)O)S(=O)(=O)c1ccc2c(Cl)cnc(N=C(N)N)c2c1
Ki [12]: > 100 µM | Ki [14]: > 100 µM | inhibition [15]: < 50%

C[C@@H](C(=O)O)N(Cc1ccccc1)S(=O)(=O)c1ccc2c(Cl)cnc(N=C(N)N)c2c1
Ki [13]: 0.027 µM | Ki [14]: > 100 µM

CN(C)CCN(C1(C(=O)O)CCCC1)S(=O)(=O)c1ccc2c(Cl)cnc(N=C(N)N)c2c1
Ki [12]: 32 µM | Ki [14]: 23 µM

CC(C)(CNS(=O)(=O)c1ccc2c(Cl)cnc(N=C(N)N)c2c1)C(=O)O
Ki [13]: 0.043 µM

NC(N)=Nc1nccc2ccc(S(N)(=O)=O)cc12
Ki [12]: 13 µM | Ki [13]: 0.28 µM | Ki [14]: 24 µM

NC(N)=Nc1ncc(Cl)c2ccc(S(=O)(=O)N3CCC[C@H]3C(=O)O)cc12
Ki [12]: > 100 µM | Ki [13]: 0.111 µM | Ki [14]: > 100 µM

NC(N)=Nc1ncc(Cl)c2ccc(S(=O)(=O)N3CCCC3)cc12
Ki [12]: > 30 µM | Ki [14]: > 30 µM

NC(N)=Nc1ncc(Cl)c2ccc(S(=O)(=O)NC3(C(=O)N4CCOCC4)CCCC3)cc12
Ki [12]: > 30 µM | Ki [13]: 0.0016 µM | Ki [14]: 34.4 µM

NC(N)=Nc1ncc(Cl)c2ccc(S(=O)(=O)NC3(C(=O)O)CCCC3)cc12
Ki [12]: 14 µM | Ki [13]: 0.0058 µM | Ki [14]: 38 µM

NC(N)=Nc1ncc(Cl)c2ccc(S(=O)(=O)N(CC(=O)O)CC3CCCC3)cc12
Ki [12]: 23 µM | Ki [13]: 0.031 µM | Ki [14]: > 100 µM

C[C@H](NS(=O)(=O)c1ccc2c(Cl)cnc(N=C(N)N)c2c1)C(=O)O
Ki [12]: 15 µM | Ki [13]: 0.021 µM

NC(N)=Nc1ncc(Cl)c2ccc(S(=O)(=O)Nc3ccccc3C(=O)O)cc12
Ki [12]: 33 µM | Ki [13]: 0.086 µM | Ki [14]: > 100 µM

CCOC(=O)C1(NS(=O)(=O)c2ccc3c(Cl)cnc(N=C(N)N)c3c2)CCCC1
Ki [12]: > 100 µM | Ki [13]: 0.014 µM | Ki [14]: 23 µM | inhibition [16]: < 50%

NC(N)=Nc1ncc(Cl)c2ccc(S(=O)(=O)Nc3cccc(C(=O)O)c3)cc12
Ki [12]: 9.8 µM | Ki [13]: 0.059 µM | Ki [14]: > 100 µM

CC(C)[C@H](NS(=O)(=O)c1ccc2c(Cl)cnc(N=C(N)N)c2c1)C(=O)O
Ki [12]: 45 µM | Ki [13]: 0.066 µM | Ki [14]: > 100 µM

CN1CCC(NS(=O)(=O)c2ccc3c(Cl)cnc(N=C(N)N)c3c2)(C(=O)O)CC1
Ki [12]: 71 µM | Ki [13]: 0.011 µM

NC(N)=Nc1ncc(Cl)c2ccc(S(=O)(=O)N(CC(=O)O)c3ccccc3)cc12
Ki [12]: > 100 µM | Ki [13]: 0.029 µM | Ki [14]: > 100 µM

NC(N)=Nc1ncc(Cl)c2ccc(S(=O)(=O)NCCC(=O)O)cc12
Ki [12]: > 100 µM | Ki [13]: 0.058 µM | Ki [14]: > 100 µM

NC(N)=Nc1ncc(Cl)c2ccc(S(=O)(=O)N3CCOCC3)cc12
Ki [13]: 0.33 µM

NC(N)=Nc1nccc2ccc(S(=O)(=O)Nc3ccccc3)cc12
Ki [12]: 3.2 µM | Ki [14]: 15 µM

NC(N)=Nc1ncc(Cl)c2ccc(S(=O)(=O)NC3(C(=O)NCCO)CCCC3)cc12
Ki [12]: > 100 µM | Ki [13]: 0.01 µM | Ki [14]: 108 µM

NC(=O)[C@H]1CCCN1S(=O)(=O)c1ccc2c(Cl)cnc(N=C(N)N)c2c1
Ki [13]: 0.054 µM

C[C@@H](NS(=O)(=O)c1ccc2c(Cl)cnc(N=C(N)N)c2c1)C(=O)O
Ki [13]: 0.028 µM

NC(N)=Nc1ncc(Cl)c2ccc(S(N)(=O)=O)cc12
Ki [12]: > 100 µM | Ki [14]: > 100 µM | inhibition [15]: < 50%

NC(N)=Nc1ncc(Cl)c2ccc(S(=O)(=O)NC3CCCC3)cc12
Ki [12]: > 100 µM | inhibition [17]: < 50% | Ki [13]: 0.071 µM | Ki [14]: > 30 µM

CN1CCN(S(=O)(=O)c2ccc3c(Cl)cnc(N=C(N)N)c3c2)CC1
Ki [13]: 0.55 µM

NC(N)=Nc1ncc(Cl)c2ccc(S(=O)(=O)NCC(=O)O)cc12
Ki [12]: > 30 µM | Ki [13]: 0.048 µM | Ki [14]: > 30 µM

CC(C)(C)[C@@H](NS(=O)(=O)c1ccc2c(Cl)cnc(N=C(N)N)c2c1)C(=O)O
Ki [12]: > 100 µM | Ki [13]: 0.022 µM | Ki [14]: > 100 µM

NC(N)=Nc1ncc(Cl)c2ccc(S(=O)(=O)N3CCC[C@@H]3CO)cc12
Ki [13]: 0.16 µM

NC(N)=Nc1ncc(Cl)c2ccc(S(=O)(=O)NC3(CO)CCCC3)cc12
Ki [13]: 0.067 µM

CN(C)CCNC(=O)C1(NS(=O)(=O)c2ccc3c(Cl)cnc(N=C(N)N)c3c2)CCCC1
Ki [12]: > 100 µM | Ki [13]: 0.03 µM

NC(N)=Nc1ncc(Cl)c2ccc(S(=O)(=O)N3CCC[C@@H]3C(=O)O)cc12
Ki [12]: > 100 µM | Ki [13]: 0.0099 µM | Ki [14]: > 100 µM | inhibition [15]: < 50%

NC(N)=Nc1ncc(Cl)c2ccc(S(=O)(=O)N(CC(=O)O)Cc3ccccc3)cc12
Ki [12]: > 100 µM | Ki [13]: 0.035 µM | Ki [14]: > 100 µM

NC(N)=Nc1ncc(Cl)c2ccc(S(=O)(=O)N3CC(C(=O)O)C3)cc12
Ki [13]: 0.33 µM

NC(N)=Nc1ncc(Cl)c2ccc(S(=O)(=O)NC3(C(=O)O)CCC3)cc12
Ki [12]: 16 µM | Ki [14]: > 100 µM | inhibition [15]: < 50%

NC(N)=Nc1ncc(Cl)c2ccc(S(=O)(=O)NC3(C(=O)O)CCOCC3)cc12
Ki [12]: 41 µM | Ki [14]: > 100 µM
